PAFAH1B2 FP inh = blocks human PAF acetylhydrolase 1b catalytic subunit 2; 340,000 tested, 1.2% active; inhibition, % at 3.39 µM; AID 492953; recombinant PAFAH1B2, FP-rhodamine activity probe, fluorescence polarization;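 active = inhibition above the mean of all tested compounds plus 3 SD, cut at about 24% in these data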;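 note: 0% = enzyme with DMSO and 100% = wells lacking PAFAH1B2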
Target sequence (P68402 whole entry, looked up): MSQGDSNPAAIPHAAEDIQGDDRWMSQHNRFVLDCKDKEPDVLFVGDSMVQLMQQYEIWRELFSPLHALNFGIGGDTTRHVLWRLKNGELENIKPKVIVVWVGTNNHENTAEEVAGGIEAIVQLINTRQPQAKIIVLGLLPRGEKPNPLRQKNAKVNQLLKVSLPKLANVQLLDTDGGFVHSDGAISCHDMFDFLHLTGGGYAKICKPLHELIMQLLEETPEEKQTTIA
PAFAH1B3 inh = PAFAH1B3 (human) inhibition | Q15102 | recombinant PAFAH1B3, FP-rhodamine probe, fluorescence polarization | inhibition, % at 3.39 µM | 340,000 tested, 0.28% active | AID 492972;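 active = inhibition above the screen-wide average of all tested compounds plus 3 SD, cut at about 25% in these data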;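 note: 0% = enzyme with DMSO only and 100% = wells lacking PAFAH1B3 protein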
Target sequence (Q15102 whole entry, looked up): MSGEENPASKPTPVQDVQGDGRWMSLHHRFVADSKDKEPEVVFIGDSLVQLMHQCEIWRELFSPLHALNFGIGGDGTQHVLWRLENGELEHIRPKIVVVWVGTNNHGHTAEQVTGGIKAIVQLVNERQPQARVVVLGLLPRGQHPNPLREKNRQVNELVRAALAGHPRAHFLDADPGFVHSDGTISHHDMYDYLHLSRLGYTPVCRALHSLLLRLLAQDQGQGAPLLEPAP
pPAFAH inh = pPAFAH (human) enzyme inhibition; Q13093; recombinant pPAFAH, FP-rhodamine probe fluorescence polarization; inhibition, % at 3.39 µM; 330,000 tested, 1.5% active;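 active = inhibition above the mean inhibition across the screen plus 3 SD, cut at about 25% in these data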;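 note: inhibitors block binding of the rhodamine activity-based probe so polarization drops; 0% = enzyme with DMSO and 100% = wells lacking pPAFAH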
PAFAH2 inh = inhibitors of human PAFAH2; Q99487; recombinant PAFAH2, FP-rhodamine activity probe, fluorescence polarization; inhibition, % at 3.39 µM; 340,000 tested, 0.99% active; AID 492956;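 active = inhibition above the mean over all tested compounds plus 3 SD, cut at about 30% in these data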;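 note: inhibitors block probe labeling of enzyme so polarization drops; 0% = enzyme with DMSO and 100% = wells lacking PAFAH2 protein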
GRIN3A LBD mod = NR3A (human) ligand-binding domain modulation; NR3A LBD differential scanning fluorimetry, Tm shift; 0% = protein alone, 100% = glycine-bound protein; Tm shift relative to glycine control, % at 25 µM; 340,000 tested, 2.5% active; AID 1259313;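 active = melting temperature shift of at least 10% of the positive control shift, at one fixed dose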
UCH37 inh = human UCH37 deubiquitinating enzyme inhibition; purified proteasome/UCH37, Ub-AMC cleavage fluorescence; inhibition, % (no concentration beside the values); Q9Y5K5; 330,000 tested, 0.33% active;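 active = mean inhibition over replicate wells above about 20%, limit read from the data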;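 note: 0% = compound-free wells with enzyme and 100% = wells lacking proteasome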
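System: Proteasome-associated human UCH37 deubiquitinase; Input: 0.15 nM proteasome in added enzyme buffer; Also added: Ub-AMC substrate from 1 µM stock; Incubation: 30 min compound-proteasome preincubation then 25 min substrate reaction, room temperature; Detection: fluorescence, ex 355 nm, em 460 nm; Read-out: % inhibition of Ub-AMC cleavage fluorescence; Benchmarks: no-proteasome and no-compound wells.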
* marks the source's active call; other numbers are inactive results; i = inactive; . = not tested or not shown. A selection: hits, their analogues and other compounds. The true share with any hit is near 4.8%.

SMILES	PAFAH1B2 FP inh	PAFAH1B3 inh	pPAFAH inh	PAFAH2 inh	GRIN3A LBD mod	UCH37 inh
CCOC(=O)c1sc(Nc2nc3cc4c(cc3s2)OCO4)cc1C	8	11	4	9	29*	-130
O=C(N/N=C\c1cccc(Cl)c1)c1ccc(Cn2cc(Br)c([N+](=O)[O-])n2)o1	-7	-10	1	-13	12*	.
Cc1ccc(/C=N\NC(=O)c2ccc(Cn3cc(Br)c([N+](=O)[O-])n3)o2)o1	1	-4	-7	-5	-4	.
Cc1[nH]n(-c2ccc([N+](=O)[O-])cc2)c(=O)c1C=NCCc1c[nH]c2ccccc12	2	3	6	-3	27*	6
O=C(Nc1ccc(-c2cn3ccccc3n2)cc1)c1cccs1	4	0	2	3	25*	-145
CC(=Nn1c(C)nc2ccccc2c1=O)c1ccc(N)cc1	.	.	.	.	.	3
CCOC(=O)CCn1nc(-c2ccc(Cl)cc2)cc1N	-1	0	2	-3	10*	2
Cc1cc(C(=O)CSc2cccc[n+]2[O-])c(C)n1-c1ccc(Br)cc1	.	.	44*	.	.	2
Cc1cccc(OCC(=O)Nc2ccc(N3CCCC3)cc2)c1C	5	6	30*	11	-3	2
CCOC(=O)C1=C(C)N=c2sc(=Cc3ccc(OCC(=O)O)cc3)c(=O)n2C1c1cc(OC)c(OC)c(OC)c1 (centres undefined)	.	.	.	.	.	11
CC(=O)c1ccc(NC(=O)NC2CC(=O)N(c3ccc4c(c3)OCCO4)C2)cc1 (centres undefined)	0	7	4	-8	14*	3
Cc1ccccc1C(=O)NC(=S)Nc1sc2c(c1C#N)CCC(C)C2 (centres undefined)	7	3	-6	-6	14*	7
COC(=O)Cn1c(=NC(=O)C(C)C)sc2c(C)cc(C)cc21	9	-7	8	1	20*	0
COc1ccc(CC(=O)NN=Cc2cccs2)cc1OC	.	.	.	.	.	3
CC(=NS(=O)(=O)c1ccc(C)cc1)N(C)C	.	.	.	.	.	1
Cc1ccc2nc(NC(=O)CNS(=O)(=O)c3ccc(Br)s3)sc2c1	7	6	4	-9	-1	-2
CC1CCN(S(=O)(=O)c2ccc(NC(=O)CN3CCCCCC3)cc2)CC1	30*	2	8	-3	-5	6
Oc1c(Br)cc(Br)cc1C=Nn1c(-c2ccccc2)n[nH]c1=S	.	.	.	.	.	0
OC[C@@H]1[C@@H](c2ccc(F)cc2)C(c2cccc(Cl)c2)=NN1c1ccccc1	4	3	7	-3	27*	i
COc1ccc(NC(=S)NCCc2c[nH]c3ccccc23)cc1	5	4	1	2	26*	3
CCC(C)c1ccc(NC(=O)CC(C)=NNC(=O)c2cnccn2)cc1 (centres undefined)	.	.	.	.	.	8
Cc1cc(NN=Cc2cccc(Cl)c2)nc(NCc2ccccc2)n1	.	.	.	.	.	3
Cn1nccc1C(=O)Nc1sc2c(c1C#N)CCCC2	-2	-8	8	3	2	-30
O=C(NN=Cc1ccncc1)c1ccc(-n2cccc2)cc1	.	.	.	.	.	2
Nc1c(Cl)ncnc1NN=Cc1cccc(O)c1	.	.	.	.	.	18
SMILES	PAFAH1B2 FP inh	PAFAH1B3 inh	pPAFAH inh	PAFAH2 inh	GRIN3A LBD mod	UCH37 inh
Cn1c(=O)[nH]c(=O)c2c1nc(NCc1ccccc1)n2CC(O)c1ccccc1 (centres undefined)	4	6	3	1	11*	5
CC1=C(C(=O)OCc2ccccc2)C(c2ccc([N+](=O)[O-])cc2)NC(=O)N1CCCCCC(=O)O (centres undefined)	-6	2	3	3	0	3
Cc1cc(C)c(C=NNC(=O)c2nnn(-c3nonc3N)c2COc2ccc(F)cc2)c(C)c1	.	.	.	.	.	4
O=C(c1ccccc1)c1ccc2nc(-c3ccc(NC(=O)c4ccccc4F)cc3)[nH]c2c1	3	-13	3	-4	18*	-2
CCOc1ccc(-n2nnc3c(=O)n(CC(=O)N4CCCc5ccccc54)cnc32)cc1	1	1	5	-4	15*	3
CC(=O)C(=NNc1ccc(Cl)cc1Cl)Sc1nnc(-c2ccccc2)n1-c1ccccc1	.	.	.	.	.	5
O=C(CSc1ccccc1)Nc1nc2ccccc2[nH]1	12	1	3	5	-3	0
CN(C)/C=C1\N=C(c2ccccc2)OC1=O	0	-4	3	6	-1	20*
O=C(NCCC(=O)N1CCNC1=O)OCc1ccccc1	0	5	2	4	14*	4
O=C1OC(c2ccccc2)=N/C1=C\C=C\c1ccco1	1	-3	7	19	20*	13
CN(C(=O)COc1cc(=O)n(C)c2ccccc12)c1cccc(Cl)c1	2	6	28*	5	-1	1
CCOC(=O)C1=C(C)N=c2s/c(=C\c3ccc(OCC(=O)O)cc3)c(=O)n2C1c1ccccc1OC (centres undefined)	-3	-7	3	12	3	.
O=C(CC(c1ccccc1)c1ccccc1)Nc1ccc(Cl)cn1	3	-6	-2	-2	-4	34*
Cc1ccc(S(=O)(=O)NN=Cc2cc(Br)ccc2O)cc1	.	.	.	.	.	5
Cc1ccc2oc(-c3cccc(NC(=O)c4ccc(Br)o4)c3C)nc2c1	3	-3	3	8	0	-2
CC(=O)N1CCN(c2ccc(OC[C@H]3CO[C@](Cn4ccnc4)(c4ccc(Cl)cc4Cl)O3)cc2)CC1	-1	10	26*	4	-2	5
COc1ccc(C=NN2C(=O)CSC2=S)cc1Br	.	.	.	.	.	3
CCCOc1ccc(/C=N/Nc2ccc(C(=O)O)cc2)c(OCCC)c1	3	7	.	5	21*	.
Cc1cccc(C2=NN(c3ccccc3)[C@@H](C(=O)N3CCOC3=O)[C@@H]2c2ccccc2)c1	5	11	7	0	-2	-81
Cc1cc(C)c2c(c1)C(=NNC(=O)c1ccc(O)cc1)CCC2	.	.	.	.	.	2
Cc1ccc(C=NNC(=O)c2ccco2)s1	.	.	.	.	.	15
Cc1cccc(N(CC(=O)NN=Cc2cc([N+](=O)[O-])ccc2Cl)S(C)(=O)=O)c1C	.	.	.	.	.	2
O=C(NN=Cc1ccc([N+](=O)[O-])cc1)c1cc2ccccc2o1	.	.	.	.	.	6
CCCCCCCCCc1nc2sc3c(c2c(=O)n1NC(=O)c1ccccc1[N+](=O)[O-])CC(C)(C)OC3	0	0	9	-2	20*	3
COc1ccccc1C(=O)N/C(=N\c1nc(C)cc(C)n1)Nc1ccccc1	.	.	.	.	.	4
CCOC(=O)Cc1c(C)nc2c(-c3ccccc3)c[nH]n2c1=O	0	-1	8	2	-1	.
